TRPC6 inhibitor: mouse TRPC6 channel inhibitors, primary screen, cell-based, HEK293, membrane potential dye; B-score at 10 µM; 1.1% of 310,000 active; AID 2553, 2010; ACh-evoked depolarization; active compounds read low;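 active = B-score under library mean minus 3 SD, initial fluorescence not abnormally high, positive integrated signal ratio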;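 note: B-score derived from integrated fluorescence ratio over the kinetic read; more negative B-score means stronger inhibition of depolarization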
Target sequence (Q61143 whole entry, looked up): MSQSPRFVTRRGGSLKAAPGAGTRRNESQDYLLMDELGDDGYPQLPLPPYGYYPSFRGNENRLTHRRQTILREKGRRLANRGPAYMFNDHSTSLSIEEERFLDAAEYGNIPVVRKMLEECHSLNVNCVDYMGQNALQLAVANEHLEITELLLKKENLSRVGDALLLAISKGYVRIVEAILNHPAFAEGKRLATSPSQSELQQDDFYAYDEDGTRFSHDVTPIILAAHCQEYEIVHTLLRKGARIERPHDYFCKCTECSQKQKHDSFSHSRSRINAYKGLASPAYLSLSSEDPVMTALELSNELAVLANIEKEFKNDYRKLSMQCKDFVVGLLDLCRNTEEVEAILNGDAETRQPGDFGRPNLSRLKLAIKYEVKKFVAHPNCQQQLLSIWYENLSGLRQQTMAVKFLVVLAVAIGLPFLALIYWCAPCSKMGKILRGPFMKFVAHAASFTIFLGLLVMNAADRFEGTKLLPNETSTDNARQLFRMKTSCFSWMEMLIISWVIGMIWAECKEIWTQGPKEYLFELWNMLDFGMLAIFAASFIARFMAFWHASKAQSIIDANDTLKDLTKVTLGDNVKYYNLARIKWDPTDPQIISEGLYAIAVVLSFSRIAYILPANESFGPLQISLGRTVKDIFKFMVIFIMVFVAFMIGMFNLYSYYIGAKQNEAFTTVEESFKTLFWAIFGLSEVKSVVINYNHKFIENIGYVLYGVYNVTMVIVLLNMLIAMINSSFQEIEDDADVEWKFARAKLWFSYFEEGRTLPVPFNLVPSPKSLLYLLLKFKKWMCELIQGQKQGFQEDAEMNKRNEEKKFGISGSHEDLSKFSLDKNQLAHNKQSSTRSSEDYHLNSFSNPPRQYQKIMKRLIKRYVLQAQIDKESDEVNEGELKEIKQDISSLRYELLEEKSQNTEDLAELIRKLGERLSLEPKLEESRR
TRPC4 inh: inhibitors of mouse TRPC4 channel, primary screen, Fluo4 calcium, HEK293 TRPC4beta/mu-opioid cells | Short transient receptor potential channel 4 (Mus musculus), Q9QUQ5 | DAMGO-evoked Fluo4 calcium flux; active compounds read low | B-score at 10 µM | 0.39% of 300,000 active;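 active = B-score over 3 SD under the library average, no early fluorescence shift, positive overall ratio signal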
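Assay system: Stable TRPC4beta/mu-opioid receptor HEK293 cells | Reagent: DAMGO in two steps, submaximal then maximal | Compound dosing: Single concentration per test compound | Signal: Fluo4 Ca2+ flux fluorescence | Evaluation: Per-well B score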
TRPC4 PAM: positive allosteric modulators of TRPC4, primary screen, cell-based, mouse TRPC4beta, HEK293 mu-opioid, Fluo-4 calcium. Short transient receptor potential channel 4 (Mus musculus), Q9QUQ5. DAMGO EC20, Fluo-4 Ca2+ flux; active compounds read high. B-score at 10 µM. 0.42% of 310,000 active. AID 2227, 2009;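 active = B-score of calcium response area above 5 SD of library B-scores, with initial fluorescence ratio within 5 SD of library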;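 note: B-score of integrated fluorescence ratio over time as area under calcium response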
TRPC6 act: mouse TRPC6 channel activators, primary screen, cell-based, HEK293, membrane potential dye; HEK293-TRPC6 membrane potential dye fluorescence; active compounds read high; B-score at 10 µM; 0.13% of 310,000 active;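 active = B-score of the integrated fluorescence ratio above library mean plus 3 SD, and starting fluorescence ratio within library mean plus 5 SD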;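 note: higher score means more depolarization so channel activation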
TRPC4 agonist: activators of mouse TRPC4 channel, primary screen, Fluo4 calcium, HEK293 TRPC4beta/mu-opioid cells | Short transient receptor potential channel 4 (Mus musculus), Q9QUQ5 | Fluo4 calcium fluorescence; active compounds read high | B-score at 10 µM | 0.49% of 310,000 active | AID 2237, 2010;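 active = B-score above 5 SD of library B-scores, and initial fluorescence ratio not above library mean plus 5 SD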;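 note: positive B-score marks a calcium rise read as TRPC4 activation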
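Assay system: HEK293 stable line with TRPC4beta plus mu-opioid receptor; schedule: 45 min room-temperature Fluo4 loading, 110 s read; technique: kinetic Fluo4 calcium fluorescence; evaluation: integrated baseline-normalised fluorescence ratio, converted to per-well B score; controls: buffer (low) and maximal DAMGO (high)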
TRPC4 sel inh 2: second check of whether TRPC6 inhibitors also affect mouse TRPC4; inhibition, % at 10 µM; HEK293 TRPC4/MOR, membrane potential dye fluorescence; channel activated by saturating DAMGO dose; 42% of 920 active; shares compounds with TRPC6 inhibitor;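 active = compounds whose fluorescence signal differed from control wells by over 3 SD, either direction, in both duplicate plates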
TRPC4 spec: mouse TRPC4 modulation by TRPC6 hits, confirmation, selectivity assay for TRPC6 inhibitor project, cell-based, HEK293 TRPC4/mu-opioid, membrane potential dye; shares compounds with TRPC6 inhibitor; membrane potential fluorescence; activity change, negative = inhibition, % at 10 µM; 61% of 920 active; AID 2777, 2010;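 active = rise or fall in signal beyond 3 SD of buffer-only wells in both replicate plates, either sign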;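 note: integrated kinetic ratio of fluorescence range over baseline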
HEK293 MPD ctr 2-1: nonspecific membrane potential effects, parental HEK293, confirmation, counter-screen for TRPC6 inhibitor project, cell-based, second counter screen; shares compounds with TRPC6 inhibitor; parental HEK293 membrane potential dye fluorescence; maximal acetylcholine challenge after compound addition; signal change vs control, % at 10 µM; 31% of 920 active; AID 2779, 2010;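 active = membrane potential signal moving either way by over 3 SD of the maximum-effect control, in both duplicate plates, meaning non-specific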
HEK293 MPD ctr-1: membrane potential modulation in parental HEK293, confirmation, counter-screen for TRPC6 inhibitor project, cell-based; shares compounds with TRPC6 inhibitor; 60% of 920 active; membrane potential signal change, % at 10 µM; parental HEK293 membrane potential dye fluorescence;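 active = membrane potential signal shifting up or down by more than 3 SD of buffer-only wells, on both duplicate plates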
HEK293 MPD ctr-2: parental HEK293 membrane potential modulation, confirmation, counter-screen for TRPC6 modulator project, cell-based; shares compounds with TRPC6 inhibitor; membrane potential dye fluorescence; membrane potential signal change, % at 10 µM; 51% of 2,400 active;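 active = membrane potential signal moves up or down beyond 5 SD from buffer-only wells, on both duplicate plates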
HEK293 MPD ctr 2-2: parental HEK293 nonspecific activity of TRPC6 modulators, second screen; shares compounds with TRPC6 inhibitor; membrane potential dye fluorescence; after compound, maximal acetylcholine stimulation; inhibition, % at 10 µM; 14% of 2,400 active;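 active = membrane potential signal drops by more than 5 SD from the mean control signal, in both duplicate plates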;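 note: plate controls were acetylcholine ECmax control wells for no effect and buffer only wells for full effect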
TRPC4 ctr mod: TRPC4 modulation by TRPC6 hit compounds, confirmation, selectivity assay for TRPC6 modulator project, cell-based, HEK293 TRPC4/mu-opioid, membrane potential dye, mouse. shares compounds with TRPC6 inhibitor. membrane potential fluorescence. percent change from control (negative = decrease, positive = increase), % at 10 µM. 69% of 2,400 active;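 active = membrane potential signal moved up or down beyond 5 SD of buffer control wells, in both duplicate plates, actives on both sides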;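 note: plate controls were assay buffer wells for no effect and DAMGO maximal-effect wells for full effect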
TRPC4 ctr inh 2: second selectivity test of TRPC6 modulators against mouse TRPC4 | shares compounds with TRPC6 inhibitor | HEK293 TRPC4/mu-opioid, membrane potential dye fluorescence; stimulated with maximal-effect DAMGO | inhibition, % at 10 µM | 55% of 2,400 active;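 active = drop in membrane potential signal beyond 5 SD of the control wells in both duplicate plates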;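 note: TRPC4 counter screen for TRPC6 hits run under conditions tuned for TRPC6 not TRPC4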
TRPC6 inh conf: mouse TRPC6 channel inhibitors, confirmation, HEK293 cells, membrane potential dye, duplicate; shares compounds with TRPC6 inhibitor; ACh-evoked depolarization; inhibition, % at 10 µM; 43% of 3,300 active; AID 488960, 2010;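 active = fluorescence ratio falls more than 5 SD below the full-stimulation control mean, in both duplicate runs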;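 note: integrated fluorescence ratio of peak minus minimum over baseline after agonist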
TRPC6 act confirm: mouse TRPC6 channel activators, confirmation, HEK293 cells, membrane potential dye, duplicate. shares compounds with TRPC6 inhibitor. HEK293-TRPC6 membrane potential dye fluorescence, FDSS. activation, % at 10 µM. 11% of 2,800 active;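 active = ratio signal rise beyond 5 SD above unstimulated control wells' mean, seen in both duplicate runs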;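 note: plate controls were buffer EC0 wells for no effect and acetylcholine ECmax response for full effect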
The depositor's hits bear a star; i = inactive; x = no result given. Hits are enriched below; roughly 2.3% of the tested compounds scored in any of these assays.

SMILES	TRPC6 inhibitor	TRPC4 inh	TRPC4 PAM	TRPC6 act	TRPC4 agonist	HEK293 MPD ctr-2	HEK293 MPD ctr 2-2	TRPC4 ctr mod	TRPC4 ctr inh 2	TRPC6 inh conf	TRPC6 act confirm	others
COCCCNC(=O)CCC(=O)Nc1ccc2nc(N3CCOCC3)cc(C)c2c1	-6.8*	i	i	i	i	x	x	x	x	64%*	i	TRPC4 sel inh 2=i;TRPC4 spec=-28%*;HEK293 MPD ctr 2-1=i;HEK293 MPD ctr-1=-360%*
CCN(CC)CCCNC(=O)c1ccc2c(SCC(=O)O)c3c(nc2c1)CCC3	i	i	i	i	i	x	x	x	x	x	x
O=[N+]([O-])c1ccc(/C=N/Nc2nc(NCc3ccccc3)nc(N3CCOCC3)n2)cc1	i	i	i	i	i	x	x	x	x	x	x
O=C(CC12CC3CC(CC(C3)C1)C2)NC(Cc1ccccc1)C(=O)O (stereo not given)	i	i	i	i	i	x	x	x	x	x	x
Cc1cnc(C(=O)N2CCCC(C(=O)c3ccc(Cl)cc3C)C2)cn1 (stereo not given)	-5.3*	i	i	i	i	i	i	14%*	i	46%*	x
CCOC(=O)c1ccc(NC(=S)N(CCN2CCCCCC2)Cc2ccco2)cc1	i	i	i	i	i	x	x	x	x	x	x
CCCCOc1ccc(S(=O)(=O)NNC(=O)c2cc3ccccc3o2)cc1	-5.2*	i	i	i	i	i	i	i	i	i	i
Cc1cc(C)c2nc(N3CCC(C(=O)NCCCN4CCCCC4)CC3)sc2c1	-8.8*	i	i	i	i	x	x	x	x	52%*	i	TRPC4 sel inh 2=74%*;TRPC4 spec=2.6%*;HEK293 MPD ctr 2-1=i;HEK293 MPD ctr-1=2.9%*
Cc1ccccc1C(=O)NC(CC(C)C)C(=O)OCC(=O)c1c(N)n(C)c(=O)n(C)c1=O (stereo not given)	i	i	i	i	i	x	x	x	x	x	x
CN1C(=O)C(Cl)(Cl)C(=O)c2ccccc21	i	i	i	i	i	x	x	x	x	x	x
O=C(OCc1nnc(-c2ccccc2)o1)c1cccc(-n2cnnn2)c1	i	i	i	i	i	x	x	x	x	x	x
c1ccc(-c2nc(NCC3CCCO3)c3ccccc3n2)nc1 (stereo not given)	i	i	i	i	i	x	x	x	x	x	x
OCC(Cc1ccccc1)Nc1c2ccccc2nc2ccccc12 (stereo not given)	-9*	i	i	i	i	i	i	-88%*	70%*	54%*	i
Cc1c(Cl)cccc1NC(=O)CNCc1ccccc1F	-5.3*	i	i	i	i	i	i	18%*	i	i	x
CCc1cccc2c1Sc1ccccc1CC2N1CCNCC1 (stereo not given)	-5.5*	i	i	i	i	i	i	i	70%*	50%*	i
CCCNC(=O)Cn1c(=O)/c(=C\c2ccc(-c3ccc([N+](=O)[O-])cc3)o2)s/c1=C\C(=O)C(C)(C)C	i	i	i	33*	i	978%*	i	274%*	i	i	281%*
COc1ccc(NC(=O)Nc2ccc(O)c3ccccc23)cc1	i	i	i	i	i	x	x	x	x	x	x
Cc1csc(=O)n1CCC(=O)OCC(=O)Nc1cc([N+](=O)[O-])ccc1Cl	i	i	i	i	i	x	x	x	x	x	x
COc1ccc(-c2nc3cnccn3c2Nc2ccc(C)cc2)cc1	-6.2*	i	i	i	i	-70%*	i	-16%*	84%*	61%*	i
O=C(CN(Cc1ccco1)C(=O)CNS(=O)(=O)c1ccc(F)cc1)NCCc1ccccc1	-5.3*	i	i	i	i	i	i	12%*	i	i	i
COCCCNc1nc(-c2ccncc2)nc2ccccc12	i	i	i	i	i	x	x	x	x	x	x
O=[N+]([O-])c1ccc2c(c1)[nH]c(=S)n2-c1ccccc1	i	i	i	i	i	x	x	x	x	x	x
COc1ccc(C(=O)c2coc3ccc(O)c(CN(C)C)c23)cc1	-5.3*	i	i	i	i	i	i	9.0%*	56%*	i	i
COc1ccc(-c2coc3cc(O)cc(O)c3c2=O)cc1	i	i	i	i	i	x	x	x	x	x	x
